Compound activity (PubChem BioAssay)
A selection: hits, their analogues and other compounds. The true share with any hit is near 3.5%.
rRNA inh HTS: selective bacterial rRNA inhibition in E. coli; E. coli WT GFP vs humanized-ribosome RFP mutants, fluorescence, 24 h; active compounds read low; DMSO median 0, no signal -100; 350,000 tested, 1.6% active; GFP signal change (wild-type ribosome), % (test concentration not listed); AID 720706;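 active = significant combined selectivity score with lowered wild-type GFP, culture density cut under 30%, mutant RFP and density less affected; inactive = any of these conditions unmet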
HIV Env fusion: blocks HIV Env-driven cell-cell fusion | HeLa-JRFL Env/CEM21 cell fusion, luciferase | inhibition, % at 12.3 µM | 360,000 tested, 1.1% active | AID 651610;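 active = mean replicate inhibition score of at least 50 and every replicate individually at or above 50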;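 also: 0% = plate neutral controls and 100% = maraviroc near 300 nM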
Cneo AK release: causes C. neoformans cell lysis. 360,000 tested, 0.2% active. lysis activity, % at 15 µM. adenylate kinase release luminescence, 4 h; normalised: neutral wells 0, clomiphene wells 100. AID 651654;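 active = mean lysis activity across replicates of at least 80%, whatever share of replicates individually reach that level; inactive = mean lysis activity below 80%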
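Assay system: C. neoformans cells. Amount: yeast cell density of 5 × 10^6 cells/mL. Technique: AK luminescence. Buffer or medium: YPD. Times: static 4 h at 37 °C with compound, 1 h detection. Dosing: single-point compound dose. Read-out: lysis from increased AK signal.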
PGC1a acetyl inh: modulators of PGC1a acetylation; U2OS PGC1a acetylation, AlphaScreen anti-acetyl-lysine; with virally co-expressed GCN5 acetyltransferase; inhibition, % at 15.6 µM; 350,000 tested, 0.17% active; AID 651687;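 active = every replicate shows inhibition of at least 40%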;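 also: 0% = neutral control wells and 100% = positive control wells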
ERAP1 HTS inh: ERAP1 (human) enzyme inhibition | recombinant ERAP1, Leu-AMC fluorescence, 60 min | Q9NZ08 | 340,000 tested, 0.15% active | inhibition, % at 10.7 µM | AID 652197;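 active = mean replicate inhibition of at least 30%, or all replicates individually reaching that 30% level; inactive = mean below 30% and not every replicate reaching it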;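 also: 0% = neutral control wells and 100% = L-leucinethiol positive control wells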
Target sequence (Q9NZ08 whole entry, looked up): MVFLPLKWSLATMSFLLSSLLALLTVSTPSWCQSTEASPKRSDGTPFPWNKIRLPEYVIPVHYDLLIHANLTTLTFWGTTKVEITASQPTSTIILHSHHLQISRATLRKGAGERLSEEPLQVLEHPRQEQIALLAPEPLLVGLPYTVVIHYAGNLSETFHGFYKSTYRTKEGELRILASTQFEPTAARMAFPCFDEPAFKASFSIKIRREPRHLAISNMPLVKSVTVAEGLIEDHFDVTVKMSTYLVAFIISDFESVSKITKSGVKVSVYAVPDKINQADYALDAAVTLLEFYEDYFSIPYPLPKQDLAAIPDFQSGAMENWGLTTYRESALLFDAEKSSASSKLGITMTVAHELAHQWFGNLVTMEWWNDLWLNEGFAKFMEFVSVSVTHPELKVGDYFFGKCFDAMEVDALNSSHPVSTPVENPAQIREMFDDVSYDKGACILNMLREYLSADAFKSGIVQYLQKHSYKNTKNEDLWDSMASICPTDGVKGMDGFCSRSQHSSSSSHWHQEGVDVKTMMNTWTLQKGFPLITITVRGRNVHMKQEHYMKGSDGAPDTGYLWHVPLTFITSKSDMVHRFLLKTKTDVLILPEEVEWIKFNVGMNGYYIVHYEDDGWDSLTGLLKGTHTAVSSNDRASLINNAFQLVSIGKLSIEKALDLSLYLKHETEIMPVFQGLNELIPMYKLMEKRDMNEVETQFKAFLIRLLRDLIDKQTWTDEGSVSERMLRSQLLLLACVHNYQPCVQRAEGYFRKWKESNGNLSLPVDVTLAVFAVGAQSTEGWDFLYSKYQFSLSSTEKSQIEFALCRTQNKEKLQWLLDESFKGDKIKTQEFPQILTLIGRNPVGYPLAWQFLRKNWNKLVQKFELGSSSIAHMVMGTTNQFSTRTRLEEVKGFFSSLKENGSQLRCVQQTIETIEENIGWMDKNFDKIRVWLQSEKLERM
FGF22 binding: binders of recombinant human FGF22 by thermal shift | Q9HCT0 | activity (Tm shift, normalised), % at 9.99 µM | 340,000 tested, 1.5% active | SYPRO orange fluorescence; percent of sucrose octasulfate shift, DMSO zero;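 active = mean Tm shift, scaled 0 neutral to 100 positive control, at about 1.3% or above, every replicate too, limit read from the data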
* marks the source's active call; other numbers are inactive results; x = no result given; [ ] = remark or other dose.

SMILES | rRNA inh HTS | HIV Env fusion | Cneo AK release | PGC1a acetyl inh | ERAP1 HTS inh | FGF22 binding
CC(Sc1nc2ccccc2c(=O)n1CCCN1CCOCC1)C(=O)N1CCc2ccccc21 (stereo unspecified) | 4 | 4 | x | 2 | -3 | 44*
Cc1cc(NC(=O)C2CC(=O)N(c3ccccc3C)C2)no1 (stereo unspecified) | 8 | 5 | 4 | x | -4 | 0
COc1ccc(CCNc2nc(-c3ccncc3)cs2)cc1OC | -27* | 15 | x | 0 | x | 0
COc1ccccc1CCNC(=O)c1cc(COc2cccc(C(F)(F)F)c2)on1 | -34* | 5 | 4 | -6 | 1 | 0
CCc1nc2oc3ccccc3c(=O)c2c(=O)n1-c1ccc(C)cc1 | -42 | -76 | -1 | 2 | 4 | 0
CC12CCC(C(=O)NC3CCCC3)(CC1=O)C2(C)C (stereo unspecified) | x | x | 1 | -3 | x | x
CCOC(=O)Cc1csc(NC(=S)NC(=O)c2ccccc2C)n1 | -20* | x | 3 | 2 | -2 | 0
CC1CC(C)CN(c2oc(Cc3ccccc3)nc2C#N)C1 (stereo unspecified) | x | 5 | x | x | x | x
O=C(Cn1cncn1)c1ccc(F)cc1F | x | -4 | x | x | 6 | 0
C[C@H]1CCCCO[C@H](CN(C)C(=O)Nc2ccc(F)cc2)[C@@H](C)CN([C@@H](C)CO)C(=O)c2cc(NC(=O)Nc3ccc(C(F)(F)F)cc3)ccc2O1 | 2 | 30[16.7 µM] | -1 | 0 | -4 | 1.6*
Cc1cccc(-c2ccc([C@H]3[C@H]4CN(S(=O)(=O)c5cccc(C)c5)CCCCN4[C@H]3CO)cc2)c1 | 0 | x | 1 | 3 | -3 | 18*
O=C(NCc1ccccc1)[C@@H]1CCCN1C(=O)[C@@H](NS(=O)(=O)c1ccc(F)cc1F)c1ccccc1 | -4 | -3 | x | x | -6 | 0
Cc1nc2ccc(NC(=O)c3ccc(Cl)c(S(=O)(=O)N(C)c4ccccc4)c3)cc2s1 | x | 74* | -10 | 2 | x | x
CCN1CCN(C(CC(C)C)c2nnnn2CS(=O)(=O)c2ccc(C)cc2)CC1 (stereo unspecified) | 7 | 14 | 1 | -2 | -5 | 0
Oc1ccc(Br)cc1CNc1nccs1 | 3 | -7 | 1 | -2 | -1 | 0
Cc1ccc(N2C(=O)C(O)(C(F)(F)F)C3=C2CC(C)(C)CC3=O)cc1 (stereo unspecified) | x | 8 | 1 | x | x | x
CCN(CC)CCN(C(=O)c1ccc2c(c1)OCCO2)c1nc2cc(C)cc(C)c2s1 | -21* | 12 | 1 | -2 | 2 | 0
COCCNC(=O)C[C@H]1CC[C@@H]2[C@H](COC[C@H](O)CN2S(=O)(=O)c2ccccc2C)O1 | 3 | x | 103* | 0 | -6 | 0
Cc1cc(=O)[nH]c(N)n1 | 10 | -2 | 0 | 5 | -5 | 0
C[C@@H]1CN([C@H](C)CO)C(=O)Cc2cc(NC(=O)CCCCCC(=O)Nc3ccccc3N)ccc2O[C@H]1CN(C)Cc1ccc2c(c1)OCO2 | -5 | 9[16.7 µM] | 92* | 3 | 2 | 0
Cc1nn(C)c(C)c1/C=C/C(=O)O | 10 | -16 | 5 | -14 | 3 | 43*
CC(C)C1COS(=O)(=O)NC1CC(=O)SC(C)(C)C (stereo unspecified) | 6 | -5 | -3 | -21 | -2 | 0
COC(=O)N/N=C/c1cccs1 | 13 | 1 | x | x | -2 | 42
C[C@@H]1CN([C@@H](C)CO)C(=O)c2c(c3ccccc3n2C)-c2ccccc2CO[C@@H]1CN(C)S(=O)(=O)c1ccc(Cl)cc1 | 2 | x | 100* | -17 | -5 | 0
CCc1ccccc1N(C(=O)CNC(=O)c1ccco1)C(C(=O)NC1CCCC1)c1cccnc1 (stereo unspecified) | 2 | -3 | -1 | x | 1 | 0
SMILES | rRNA inh HTS | HIV Env fusion | Cneo AK release | PGC1a acetyl inh | ERAP1 HTS inh | FGF22 binding
Cc1cccc(-c2ccc([C@H]3[C@@H](CO)N4CCCCN(S(=O)(=O)c5cccc(C)c5)C[C@H]34)cc2)c1 | -33 | x | 12 | -5 | -1 | -1
Cc1c(Cl)cccc1NC(=S)N1CCN(C(=O)c2ccco2)CC1 | -28* | x | 1 | x | 2 | 0
C[C@@]12C(=O)OC(=O)[C@]1(C)C1CCC2O1 | x | 105* | 0 | 47* | 1 | 0
COc1ccc(CN(C)C[C@@H]2Oc3ccc(NS(C)(=O)=O)cc3CC(=O)N([C@@H](C)CO)C[C@H]2C)cc1 | 0 | 4[16.7 µM] | 2 | -23 | 2 | 1
Cc1cc(C)nc(N2CCCC(C(=O)NCc3ccc4c(c3)OCO4)C2)n1 (stereo unspecified) | 8 | 9 | x | x | 1 | 43*
CCCc1nc2oc3ccccc3c(=O)c2c(=O)n1-c1ccccc1 | -30* | -31 | 1 | -1 | -2 | 0
COc1cc2ncnc(NCc3cccs3)c2cc1OC | -13 | 38 | x | x | 5 | 0
C[C@@H]1CN([C@H](C)CO)C(=O)c2cc(NC(=O)Cc3ccccc3)ccc2O[C@H]1CN(C)Cc1ccc2c(c1)OCO2 | 1 | -15[16.7 µM] | -2 | -12 | 0 | -6
C[C@H]1O[C@@H](O[C@H]2[C@@H](O)C[C@H](O[C@H]3[C@@H](O)C[C@H](O[C@H]4CC[C@@]5(C)[C@H](CC[C@@H]6[C@@H]5C[C@@H](O)[C@]5(C)[C@@H](C7=CC(=O)OC7)CC[C@]65O)C4)O[C@@H]3C)O[C@@H]2C)C[C@H](O)[C@@H]1O | x | 86* | 0 | x | -2 | 0
COc1ccccc1CN1C[C@@H](C)[C@@H](OC)CN(C)C(=O)c2ccc(NC(C)=O)cc2OC[C@@H]1C | 1 | -25[16.7 µM] | 1 | -3 | 3 | 0
CCCN(C1CCS(=O)(=O)C1)S(=O)(=O)c1ccc2ccccc2c1 (stereo unspecified) | -2 | x | 1 | x | 0 | 0
O=C(CSCc1c(Cl)cccc1Cl)Nc1cccnc1 | -24* | 5 | -2 | 0 | -2 | 0
COC(=O)c1c(CC[C@@H](CO)NC(=O)N[C@H](Cn2cc(-c3cncn3C)nn2)C(C)C)oc(C(C)=O)c1C(=O)OC | x | -3[16.7 µM] | -1 | -4 | 0 | 1.6*
CC(C)CNC(=O)[C@@H]1c2ccccc2C(=O)N(CC23CC4CC(CC(C4)C2)C3)[C@H]1c1ccc(CO)cc1 | x | 61*[16.7 µM] | -3 | -8 | 0 | 0
CC(NC(=O)C(c1ccccc1)c1ccccc1)C(=O)N1CCCCC1 (stereo unspecified) | 6 | 6 | x | -1 | -4 | 43*
CN(C)C(=O)N1CCC(C(=O)NCc2ccc(F)cc2)CC1 | 12 | 3 | -2 | -12 | 4 | 0
CC(C)(C)C(O)CN1CCCC1 (stereo unspecified) | 17 | 1 | 0 | 12 | 3 | 44*
COc1ccc(-c2csc(NC(=S)NC(=O)/C=C/c3ccco3)n2)cc1Br | -41* | -226 | 0 | 4 | x | 0
COCCNC(=O)C[C@@H]1CC[C@@H]2[C@H](COC[C@H](O)CN2S(=O)(=O)c2ccccc2F)O1 | 3 | 3[16.7 µM] | 1 | 4 | -3 | 0
O=S(=O)(c1ccc(F)cc1)N1CCN(C(=S)NCc2ccccc2)CC1 | 5 | 17 | x | 2 | 2 | 44*
Cc1noc(C)c1S(=O)(=O)N(C)C[C@@H]1OCCCC[C@H](C)Oc2ccc(NS(=O)(=O)c3ccc(F)cc3)cc2C(=O)N([C@@H](C)CO)C[C@H]1C | 0 | -19[16.7 µM] | -10 | -6 | x | 0
O=C(O)Cc1ccc(NC(=O)Nc2ccc(Br)cc2)cc1 | -20 | 7 | x | 0 | -2 | 0
CC1=C(C(=O)OC(C)(C)C)C(c2ccc3ccccc3c2)NC(=O)N1C (stereo unspecified) | -5 | 29 | 0 | 66* | 1 | 0
